Rows were chosen to be rich in hits. Some 5.9% of all compounds tested hit in one or more screens of this group.
T cruzi growth-1 = T. cruzi intracellular proliferation inhibitors, primary screen, cell-based, beta-gal Tulahuen parasites, NIH3T3 host, luminescence | inhibition, % at 8.34 µM | T. cruzi beta-gal in NIH3T3, GalScreen luminescence, 90 h | hit rate 5.9% among 77,000;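 active means mean inhibition above about 93%, with at least 55% of replicates each passing it, limit read from the data, passing the limit was not always enough; inconclusive means only one of those two conditions holds; inactive means neither condition holds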
IDH1 R132H inh = inhibitors of IDH1 R132H reductase, primary screen, biochemical, plate reader, single point | Isocitrate dehydrogenase [NADP] cytoplasmic (Homo sapiens), O75874 | diaphorase/resazurin fluorescence, 60 min | inhibition, % at 10 µM | hit rate 0.18% among 70,000 | AID 624101, 2012; in the data active means inhibition above about 34%; inconclusive means no clear call, values can overlap the other calls; inactive means below about 11%
Pf Dd2 inh = P. falciparum Dd2 growth inhibitors, primary screen, SYBR Green fluorescence, single dose replicates; 72 h; stronger effect = lower value; AID 1159554, 2015; activity change, % at 10 µM; hit rate 2.3% among 94,000; in the data active means activity change below about -80%; inconclusive means no clear call, values can overlap the other calls
KDM4C inh = inhibitors of GASC-1 (KDM4C) histone demethylase, primary screen, biochemical, single concentration HTS. Lysine-specific demethylase 4C (Homo sapiens), Q9H3R0. AID 720574, 2013. hit rate 0.15% among 96,000. inhibition, % at 12.5 µM. GST-KDM4C 2-372, H3K9me3 peptide, LANCE TR-FRET;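 active means mean replicate inhibition above about 25%, with at least 55% of replicates also reaching it, limit read from the data, passing the limit was not always enough; inconclusive means only one of those two conditions met; inactive means neither condition met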
Target sequence (Q9H3R0 2-372 limits assumed): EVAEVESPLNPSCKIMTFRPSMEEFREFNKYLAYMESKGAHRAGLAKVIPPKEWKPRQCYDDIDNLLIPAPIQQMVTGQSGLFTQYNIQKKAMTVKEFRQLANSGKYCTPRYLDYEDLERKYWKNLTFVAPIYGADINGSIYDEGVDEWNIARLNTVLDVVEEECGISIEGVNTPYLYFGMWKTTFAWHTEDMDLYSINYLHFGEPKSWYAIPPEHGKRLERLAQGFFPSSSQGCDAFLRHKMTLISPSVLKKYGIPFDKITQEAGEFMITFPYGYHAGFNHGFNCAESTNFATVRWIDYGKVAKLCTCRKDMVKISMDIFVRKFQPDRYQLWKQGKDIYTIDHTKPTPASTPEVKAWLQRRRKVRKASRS
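Assay system: GST-GASC-1 enzyme fragment 2-372 | Amount: 10 nM enzyme | Medium: HEPES buffer, pH 7.5, plus ascorbate | Reagent: H3K9me3 peptide substrate, Fe(II), 2-oxoglutarate | Doses: Single-point compound screen | Incubation: 30 min demethylation and 1 h detection at room temperature | Measured by: LANCE TR-FRET, excitation 340 nm, emissions 618 and 671 nm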
T cruzi growth-2 = T. cruzi intracellular proliferation inhibitors, confirmation, cell-based, NIH3T3 host, beta-gal parasite, luminescence, cherry-pick | shares compounds with T cruzi growth-1 | hit rate 72% among 5,600 | inhibition, % at 8.35 µM | T. cruzi beta-gal in NIH3T3, GalScreen luminescence, 90 h | AID 651739, 2012;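 active means mean replicate inhibition above about 95% and at least 55% of replicates individually reaching it, limit read from the data; inconclusive means only one of the two criteria is met; inactive means neither criterion is met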
T cruzi growth-3 = inhibitors of intracellular T. cruzi replication, confirmation, NIH3T3 host cells, beta-gal parasites, cherry-pick, set 2; T. cruzi beta-gal in NIH3T3, GalScreen luminescence, 90 h; inhibition, % at 2.09 µM; AID 651740, 2012; shares compounds with T cruzi growth-1; hit rate 21% among 5,600;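 active means mean inhibition above about 95%, with at least 55% of replicates also reaching it, limit read from the data; inconclusive means meets just one of the two conditions; inactive means meets neither condition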
3T3 cytotox = cytotoxicity in mouse NIH/3T3 fibroblasts, confirmation, cytotoxicity control for T. cruzi proliferation inhibitor project, cell-based, cherry-pick, single point; AID 651742, 2012; NIH/3T3 viability, CellTiter-Glo ATP luminescence, 90 h; shares compounds with T cruzi growth-1; cytotoxicity (signal decrease), % at 8.35 µM; hit rate 14% among 5,600;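 active means mean signal decrease across replicates above about 35% based on untreated-well scatter, with enough replicates individually passing, limit read from the data; inconclusive means no rule stated though some were filed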
3T3 cytotox 2 = NIH/3T3 fibroblast cytotoxicity, confirmation, cytotoxicity control, cell-based, cherry-pick, single point, set 2; inhibition, % at 24.9 µM; AID 651744, 2012; shares compounds with T cruzi growth-1; hit rate 56% among 5,600; NIH/3T3 viability, CellTiter-Glo ATP luminescence, 90 h;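 active means mean loss of cell viability signal at or above a set limit, and enough replicates individually reaching it; inconclusive means meets only the mean limit or only the replicate share; inactive means meets neither condition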
Each line names hits and unclear results; the compound was inactive in the other large screens (follow-up assays come after a bar, where shown); ! = a repeat was not active.

CCc1cnc(N2[C@H](C#N)[C@H](c3ccc(C4=CCCCC4)cc3)[C@H]2CO)s1	none (no result: IDH1 R132H inh, KDM4C inh)
O=C(C[C@H]1CC[C@H]2[C@@H](COC[C@H](O)CN2Cc2ccc(Oc3ccccc3)cc2)O1)Nc1nccs1	T cruzi growth-1 191 (no result: IDH1 R132H inh) | T cruzi growth-2 103 | T cruzi growth-3 inactive | 3T3 cytotox inactive | 3T3 cytotox 2 inactive
COC(=O)[C@H]1[C@H](CO)[C@H]2Cn3c(ccc(C4=CCCC4)c3=O)[C@H]2N1Cc1cncnc1	none (no result: IDH1 R132H inh, Pf Dd2 inh)
COc1ccc2c3c(n(C)c2c1)[C@@H](CO)N(C(=O)Nc1ccc(F)cc1)CC31CN(Cc2cccnc2)C1	none (no result: T cruzi growth-1, IDH1 R132H inh)
CN1c2ccc(C#Cc3cccnc3)cc2[C@@H]2[C@@H](CCN2C(=O)C2CCCC2)[C@H]1CO	none (no result: T cruzi growth-1, IDH1 R132H inh)
CC(Oc1ccc(C(=O)Nc2ccc(Cl)cc2)cc1)C(=O)Nc1ccc(Br)cc1 (stereo unspecified)	none (no result: T cruzi growth-1, Pf Dd2 inh, KDM4C inh)
O=C(N[C@H]1CC[C@H](CC(=O)N2CCN(c3ccccc3)CC2)O[C@@H]1CO)c1ccccc1	none
COc1ccc(C#Cc2ccc([C@H]3[C@H](CO)N4CCCCN(Cc5ccncc5)C[C@@H]34)cc2)cc1	T cruzi growth-1 90 (no result: IDH1 R132H inh) | T cruzi growth-2 109 | T cruzi growth-3 inactive | 3T3 cytotox 49 | 3T3 cytotox 2 105
COc1ccc(C#Cc2cnc3c(c2)C(=O)N([C@@H](C)CO)C[C@H](C)[C@@H](CN(C)C(=O)CC2CC2)O3)cc1	T cruzi growth-1 97 | T cruzi growth-2 inactive | T cruzi growth-3 inactive | 3T3 cytotox inactive | 3T3 cytotox 2 inactive
COc1ccc(-c2ccc3c(c2)O[C@H](CN(C)C(C)=O)[C@@H](C)CN([C@@H](C)CO)S3(=O)=O)cc1	none
CC(C)NC(=O)N(C)C[C@@H]1OCc2cn(nn2)CCCC(=O)N([C@@H](C)CO)C[C@@H]1C	none
COc1ccc(C#Cc2cnc3c(c2)C(=O)N([C@@H](C)CO)C[C@@H](C)[C@@H](CN(C)C(=O)CC2CC2)O3)cc1	none
C[C@H]1CCCCO[C@@H](CN(C)Cc2ccccc2)[C@@H](C)CN([C@@H](C)CO)C(=O)c2cc(NC(=O)Nc3cccc4ccccc34)ccc2O1	T cruzi growth-1 109.3 | T cruzi growth-2 inconclusive | T cruzi growth-3 100.2 | 3T3 cytotox inactive | 3T3 cytotox 2 38.2
COc1ccc(CN(C)C[C@H]2OCCCC[C@H](C)Oc3ccc(NS(=O)(=O)c4ccc(Cl)cc4)cc3C(=O)N([C@@H](C)CO)C[C@@H]2C)cc1	T cruzi growth-1 inconclusive | T cruzi growth-2 101 | T cruzi growth-3 inactive | 3T3 cytotox inactive | 3T3 cytotox 2 104
COc1ccc(NC(=O)Nc2ccc3c(c2)[C@@H]2C[C@H](CC(=O)NCCc4ccccc4)O[C@@H](CO)[C@@H]2O3)cc1	T cruzi growth-1 176.1 | T cruzi growth-2 104.7 | T cruzi growth-3 inconclusive | 3T3 cytotox inactive | 3T3 cytotox 2 inactive
COc1ccc(C#Cc2ccc([C@@H]3[C@H]4CN(C(=O)Nc5ccccc5)CCCCN4[C@H]3CO)cc2)cc1	T cruzi growth-1 106 (no result: IDH1 R132H inh) | T cruzi growth-2 inactive | T cruzi growth-3 inactive | 3T3 cytotox 94 | 3T3 cytotox 2 106

Compound activity from PubChem BioAssay.
